Structures are written as SMILES.

Results on one compound are retold here after ChEMBL document CHEMBL1122008, “Lipophilic 5'-(alkyl phosphate) esters of 1-beta-D-arabinofuranosylcytosine and its N4-acyl and 2,2'-anhydro-3'-O-acyl derivatives as potential prodrugs” (1982).

Common to all, as to assay type: functional
Experiment [1] has as its system Mus musculus. Put plainly: Antitumor activity against L1210 leukemia in mice (Percent increase in life span.) at the dose of 234 mg/kg (mice surviving 20 or more days). Summed up:
(§1)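 Male B6D2F1J mice, groups of 5–9, inoculated ip with 10^5 L1210 cells on day 0. Dosing starts day 1 on a qd×5 or q4d(2,6) schedule. Vehicles are sterile water, pH 7.4 0.05 M potassium phosphate buffer, or 0.4% Tween 80/0.5% CMC/0.9% benzyl alcohol/0.9% saline. %ILS = (T/C − 1)×100 from median survival. Weights taken days 1 and 7.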

Experiment [2] has as its system Mus musculus. Nature of the experiment: Antitumor activity against L1210 leukemia in mice (Average weight per mouse on day 1.) at the dose of 234 mg/kg. Summed up:
(§2)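 Male B6D2F1J mice (5–9 per group) received 10^5 L1210 cells i.p. on day 0 and drug from day 1, given qd×5 or q4d(2,6). Vehicles were sterile water, 0.05 M potassium phosphate pH 7.4, or 0.4% Tween 80/0.5% CMC/0.9% benzyl alcohol/0.9% saline. Read-out is average body weight per mouse (g) on day 1.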

Experiment [3] relates to Mus musculus. Nature of the experiment: Antitumor activity against L1210 leukemia in mice (Average weight per mouse on day 1.) at the dose of 468 mg/kg. Summed up: as §2
Experiment [4] has as its system Mus musculus. Put plainly: Antitumor activity against L1210/ara-C leukemia in mice (Average weight per mouse on day 1.) at the dose of 117 mg/kg. Summed up:
(§3)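 Male B6D2F1J mice, groups of 5–9, inoculated ip with 10^5 L1210/ara-C cells on day 0. Dosing began day 1 on a qd×5 or q4d(2,6) schedule. Ara-C was given in sterile water, the n-butyl phosphate ester in 0.05 M pH 7.4 potassium phosphate buffer, and others as suspensions in 0.4% Tween 80/0.5% CMC/0.9% benzyl alcohol/0.9% saline. Mice were weighed on days 1 and 7; 7-day change given in g and %.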

The test system of experiment [5] is Mus musculus. Put plainly: Antitumor activity against L1210/ara-C leukemia in mice (Average weight per mouse on day 1.) at the dose of 234 mg/kg. Summed up:
as §3

In experiment [6] the test system is Mus musculus. Put plainly: Antitumor activity against L1210/ara-C leukemia in mice (Average weight per mouse on day 1.) at the dose of 468 mg/kg. A digest of the protocol:
as §3

Experiment [7] has as its system Mus musculus. Put plainly: Antitumor activity against L1210 leukemia in mice (Percent increase in life span.) at the dose of 117 mg/kg. A digest of the protocol: as §1
In experiment [8] the test system is Mus musculus. Put plainly: Antitumor activity against L1210 leukemia in mice (Percent increase in life span.) at the dose of 468 mg/kg (mice surviving 20 or more days). Summed up: as §1
The test system of experiment [9] is Mus musculus. Nature of the experiment: Antitumor activity against L1210/ara-C leukemia in mice (Percent increase in life span.) at the dose of 117 mg/kg. Summed up: (§4)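 Same protocol as the L1210 assay, but with 10^5 kinase-deficient L1210/ara-C cells inoculated ip into male B6D2F1J mice (groups of 5–9) on day 0. Treatment begins day 1, qd×5 or q4d(2,6). %ILS = (T/C − 1)×100 using median survival times of treated and control groups. Body weight recorded days 1 and 7.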

For experiment [10], the system named is Mus musculus. Put plainly: Antitumor activity against L1210 leukemia in mice (Average 7-day weight change (%)) at the dose of 234 mg/kg. Summed up: (§5)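 Male B6D2F1J mice, groups of five to nine, inoculated ip with 10^5 L1210 cells on day 0. Drug treatment started day 1 on qd×5 or q4d(2,6) schedule. Vehicles: ara-C in sterile water; the n-butyl phosphate ester in 0.05 M pH 7.4 potassium phosphate buffer; others as suspensions in 0.4% Tween 80/0.5% low-density CMC/0.9% benzyl alcohol/0.9% saline. Mice weighed days 1 and 7; 7-day weight change given as g/mouse and %.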

In experiment [11] the test system is Mus musculus. Put plainly: Antitumor activity against L1210 leukemia in mice (Average 7-day weight change (%)) at the dose of 468 mg/kg. A digest of the protocol:
as §5

Experiment [12] deals with Mus musculus. Nature of the experiment: Antitumor activity against L1210/ara-C leukemia in mice (Percent increase in life span.) at the dose of 234 mg/kg. Summed up: as §4
In experiment [13] the test system is Mus musculus. Nature of the experiment: Antitumor activity against L1210/ara-C leukemia in mice (Percent increase in life span.) at the dose of 468 mg/kg. A digest of the protocol:
as §4

Experiment [14] has as its system Mus musculus. Nature of the experiment: Antitumor activity against L1210 leukemia in mice (Average 7-day weight change) at the dose of 234 mg/kg. A digest of the protocol: as §5
Experiment [15] has as its system Mus musculus. Put plainly: Antitumor activity against L1210 leukemia in mice (Average 7-day weight change) at the dose of 117 mg/kg. A digest of the protocol:
as §5

The subject of experiment [16] is Mus musculus. Put plainly: Antitumor activity against L1210/ara-C leukemia in mice (Average 7-day weight change) at the dose of 117 mg/kg. Summed up:
(§6)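 Male B6D2F1J mice (5–9 per group) were given 10^5 L1210/ara-C cells i.p. on day 0, with treatment from day 1 on qd×5 or q4d(2,6). Vehicles were sterile water, pH 7.4 0.05 M phosphate buffer, or a Tween 80/CMC/benzyl alcohol saline suspension. Weights were taken on days 1 and 7; change is expressed in g/mouse and as a percentage.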

Experiment [17] concerns Mus musculus. Nature of the experiment: Antitumor activity against L1210/ara-C leukemia in mice (Average 7-day weight change) at the dose of 234 mg/kg. A digest of the protocol:
as §6

Experiment [18] has as its system Mus musculus. Put plainly: Antitumor activity against L1210/ara-C leukemia in mice (Average 7-day weight change) at the dose of 468 mg/kg. A digest of the protocol: as §6
Experiment [19] deals with Mus musculus. Nature of the experiment: Antitumor activity against L1210 leukemia in mice (Average 7-day weight change) at the dose of 468 mg/kg. A digest of the protocol: as §5
The subject of experiment [20] is Mus musculus. Nature of the experiment: Antitumor activity against L1210/ara-C leukemia in mice (Average 7-day weight change (%)) at the dose of 117 mg/kg. Summed up: as §6
Experiment [21] has as its system Mus musculus. Put plainly: Antitumor activity against L1210/ara-C leukemia in mice (Average 7-day weight change (%)) at the dose of 234 mg/kg. Summed up: as §6
For experiment [22], the system named is Mus musculus. Nature of the experiment: Antitumor activity against L1210/ara-C leukemia in mice (Average 7-day weight change (%)) at the dose of 468 mg/kg. A digest of the protocol:
as §6

For experiment [23], the system named is Mus musculus. Put plainly: Antitumor activity against L1210 leukemia in mice (Average 7-day weight change (%)) at the dose of 117 mg/kg. Summed up:
as §5

For experiment [24], the system named is Mus musculus. Nature of the experiment: Antitumor activity against L1210 leukemia in mice (Average weight per mouse on day 1.) at the dose of 117 mg/kg. Summed up: as §2

For `CCCCCCCCCCCCCCCC(=O)O[C@H]1[C@@H]2Oc3nc(=N)ccn3[C@@H]2O[C@@H]1COP(=O)(O)OCC`, the ILS at 234 mg/kg stood at 138% with Mus musculus [1] and 0% in the experiment with Mus musculus [12]. Besides, the Average weight amounted to 24.2 g mouse-1 in the experiment with Mus musculus [2]; 23.6 g mouse-1 in the experiment with Mus musculus [3]; 22.4 g mouse-1 in the experiment on Mus musculus [4]; 21.4 g mouse-1 in the experiment with Mus musculus [5]; 22 g mouse-1 with Mus musculus [6]; 24.4 g mouse-1 in the experiment with Mus musculus [24]. Moreover, the ILS at 117 mg/kg came out at 75% in the experiment with Mus musculus [7] and 0% in the experiment on Mus musculus [9]. Further, the values for the ILS at 468 mg/kg in the experiment on Mus musculus [8] and in the experiment with Mus musculus [13] were 100% and -13%, respectively. The Weight change in the experiment with Mus musculus [10] is -11%; in the experiment with Mus musculus [11], -16%; in the experiment with Mus musculus [14] it was -2.6 g mouse-1; with Mus musculus [15], -1.6 g mouse-1; in the experiment with Mus musculus [16], 2 g mouse-1; with Mus musculus [17], 0.2 g mouse-1. Also, the Weight change is given as -2.4 g mouse-1 in the experiment on Mus musculus [18]; -3.8 g mouse-1 in the experiment on Mus musculus [19]; 9% in the experiment with Mus musculus [20]; 1% with Mus musculus [21]; -20% in the experiment on Mus musculus [22]; -7% in the experiment with Mus musculus [23].
